Experimental data taken from the EternaBench riboswitch data.

Test system: MS2 coat protein
Test: apparent Kd, MS2 coat protein; higher = weaker binding; RNA-MaP array; FMN 200 µM where present
Procedure, shortened: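 Designs were transcribed by stalled E. coli RNA polymerase on Illumina sequencing-chip clusters. They were titrated with SNAP-549-labelled MS2 coat protein from 0.7 or 1.5 nM, doubling to 3 µM, in 100 mM Tris-HCl pH 7.5, 80 mM KCl, 4 mM MgCl2, BSA, DTT, yeast tRNA and Tween-20, without and then with constant ligand. The apparent Kd is the median of filtered per-cluster fits after normalisation of green signal to red-channel RNA signal and control-cluster median Fmax.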

[1] = designed as: OFF switch for flavin mononucleotide, no ligand
[2] = ligand present: flavin mononucleotide, designed as: OFF switch for flavin mononucleotide
[3] = designed as: ON switch for flavin mononucleotide, no ligand
[4] = ligand present: flavin mononucleotide, designed as: ON switch for flavin mononucleotide

Sequence | apparent Kd [1] [nM] | apparent Kd [2] [nM] | apparent Kd [3] [nM] | apparent Kd [4] [nM]
UGAAAUCAUGUAGGAUAUGCAUGGCGAAGCUACGCAGAAGGACAUGAGGAUCACCCAUGUUCUAGCUACCGAGAACGGUGGCAA | 20.9 | 109 |  | 
GGAUAGGACAGAGGAUAUACGUGCUAGAGAUACUAGCAAAAUUUCCUCACAUGAGGAUCACCCAUGUAGAAGGCUGUUCUAUCG | 14.6 | 473 |  | 
ACAUACAUUCGAGGAUAUCAGUGAACAUAUUAUUGAGAAGGCGAUAUUAUUUUUAAUCUUAUUUACAUGAGGAUCACCCAUGUU |  |  | 22.6 | 19.6
UUUUUGUGAGGAUAUCAGUAGUAAAAAAAUAAAAUUACUACUGAGAAGGCACAUGAGGAUCACCCAUGUUUUUU | 41.7 | 96.5 |  | 
AAUAGUGACCAGAAGGCGUCGCGUCGAUAGCGACGAGGAUAUGGUGAGUGAGGAGCAAACUCCACAUGAGGAUCACCCAUGUCC |  |  | 594 | 89.9
CACCGUUAGAGAGGAUAUCGUACAUGAGGAUCACCCAUGUAAUAAAUGAGAAUUUCGGAUGUCUGCGAGAAGGCUCGAAUCGGC | 34.6 | 27.9 |  | 
GGGUCAAUCUUUAGGUGGCGAGACUAGGAUAUGAGUGGUCCCACAUGAGGAUCACCCAUGUGUACUUAGAAGGAGUAGCGCCGU |  |  | 160 | 184
CUAAUUCAUGUAGGAUAUGCGUGGCGAAGCUAUGCAGAAGGACAUGAGGAUCACCCAUGUCUUUCCGUCUGCGUACAGACGGAA | 24.7 | 201 |  | 
GGUUUGGGAGGAUAUGGUUUUAAUAACAUGAGGAUCACCCAUGUAAAUAGAUCUUCGAGGCCAGAAGGCUCGGGCC | 63.8 | 120 |  | 
GCCUUAUCGGUCAGGAUAUACACUUGUUAGUUGUUGUAGAAGGGACAUGAGGAUCACCCAUGUACAUUACAUUG | 23.2 | 58.5 |  | 
AUCUUUAACAUAGGAUAUAGUAUGAUGGUUUAAUUAGAAGGAUGUCACAUGAGGAUCACCCAUGUAAUAGGAUUACCCAUGUAU | 20.2 | 15.7 |  | 
UUAUUGGGACAGAAGGGCAUUUACAUGAGGAUCACCCAUGUGUAUAGUUGCAGGAUAUGUAUUACAUGUGAAUCAUCAAAGUGC |  |  | 75.5 | 25.5
GAGCGGGAAACAUGAGGAUCACCCAUGUAAUAAAUCCUCAAGUAGGAUAUGCACACGAGAAGUGUGCAGAAGGGCUACCCGGUC | 29.7 | 46.2 |  | 
UUUUUACGAGGAUAUCGUUUUUUUCACAUGAGGAUCACCCAUGUUGUUUAUGUUUCGUUGCGAGAAGGCGUUUGUU | 27.3 | 21.3 |  | 
GGUGAGCAAGGAUAUACAUGAGGAUCACCCAUGUGAGAUGCGCAGGGCCCGAUGAUAGGUAGAAGGUGCGUCAC | 34.5 | 72.8 |  | 
CCCAAACUUGGGCUUGGCGGUGCAUAGGAUAUCCUUGAACAUGAGGAUCACCCAUGUACAACUGUGGAGAAGGGUGCAGGGCCU |  |  | 132 | 17.3
GAAUAGUUGAGAGGAUAUGUAUUAUUGUAGGAUACAGAAGGUUUUAACAUGAGGAUCACCCAUGUAGGACUAUAUAUGUGAAUA |  |  | 15.2 | 13.2
CCAUAGUACAAUUUAGAUCUACAUGAGGAUCACCCAUGUACUGAGGAUAUCAGCUCGAAUAGAGCUGAGAAGGCAGAAUUAAUU |  |  | 132 | 59.2
CGUGCAUAUGUAGGAUAUGGUUAUCUAUGUCUAGUUACUAGACAUAGAUAACCAGAAGGACAUGAGGAUCACCCAUGUUGCACG | 12.8 | 24.2 |  | 
CAGCGCUGUCGAGAGGAUAUGCGGUGAUGGACAUGAGGAUCACCCAUGUUAGCGAUAGCAUUACGGUAGAAGGCUCUGCAGCUGC |  |  | 128 | 21
UCAUUUAUCACAGGAUAUAUUAGUAUACAGUUGUUUGGCUCUUACAUAUUAAUAGAAGGGUGCAACAUGAGGAUCACCCAUGUA |  |  | 262 | 102
GUAGCAUACCGAGGAUAUUCAUAGAAUAAAUAAACAUGAGGAUCACCCAUGUGGCGAAAGCCUAGGGAGAAGGCGGAAUGCUAC |  |  | 183 | 20.3
UGAUCGAGAGAUCUUAGAUUCUGGUAGGAUAUACAUUAUGUUUAAAAUACAUGAGGAUCACCCAUGUAGAAGGACUAGAGUCUA | 6.76 | 13.9 |  | 
AAGUAUAAGGGCAUUAAACAUGAGGAUCACCCAUGUACAAUAGAGGAUAUGCAUUUUGGUUUAGAGUAGAAGGUUAGAGAAUAU | 28 | 33.4 |  | 

Sequence | apparent Kd [1] [nM] | apparent Kd [2] [nM] | apparent Kd [3] [nM] | apparent Kd [4] [nM]
ACUAUACGAGGAUAUGCUGUCAAUACUAAGGAAUUAGUAUGACAUGAGGAUCACCCAUGUAGAAGGCGUAUACU | 27.8 | 14.7 |  | 
UGUUGUAUUACAGGAUAUCUAUGAUUUAUAUUUAGAGAAGGGUAUUCACAUGAGGAUCACCCAUGUAUAUACGAGGAAGUUGUG |  |  | 48.7 | 55.9
AGUAAGAUGCAGAAGGUGUCAGCGAGAGCUACGACAUGAGGAUCACCCAUGUACUAGAUAGAGUACAAGGAUAUGCAUCUUACA |  |  | 729 | 35.1
UUUUCCGGGCAGAAGGGUCCUCACAUGAGGAUCACCCAUGUAAACGCGGAUAGGAUAUGCCACUGGGCUCGAUAAGAGUGGUUC |  |  | 409 | 160
GGAGGGACAGCAGGAUAUGAGUGGGACGCACUGUGUACGCGGGUGUGGAUGUCAGAAGGGCUGACAUGAGGAUCACCCAUGUAA |  |  | 114 | 55.4
ACAAUGUGGUAAGGAUAUCCAAUGGCAUCCCUAGGAGAAGGUAUCACAUGAGGAUCACCCAUGUGAAGGAUGGGUUAUCGCAAA | 223 | 121 |  | 
GGUGACCUUGUAAGGAUAUCGAAUUUAGAUGAGCACGAGAAGGUACAUGAGGAUCACCCAUGUCUGCGGUAACU | 50.8 | 102 |  | 
CAGGGUAGAGGAUAUACGUAGGUACAGAUCUGUGUGUUCCUACAUGAGGAUCACCCAUGUAGAAGGCUAGCCUG | 89.7 | 324 |  | 
AUUAACUACAUAGGAUAUUGAUACAUGAGGAUCACCCAUGUCACCCAUGUUUAUUUAUCAAUUGACAAGAAGGAUGUGGUUACA |  |  | 69.8 | 46.5
UCGAUAAGGAGAGGAUAUGGACAUGAGGAUCACCCAUGUACAUGGGAAUAUAUUCUGAAUUUUUACUAGAAGGCUUACAUAAAU | 20.8 | 17.1 |  | 
AAUUAGGUCACAGGAUAUACUACUUCCAAUGCUGUAGAAGGGUGACACAUUCUUUGCUGACAUGAGGAUCACCCAUGUAACCAC |  |  | 231 | 41
CGAUGUUAUGUCAGGAUAUGCAUUGCGAAAGCAAUGCAGAAGGGACAUGAGGAUCACCCAUGUCCUAACCAUCG | 13.2 | 20.1 |  | 
UAUAUGUCAGGAUAUCGAUUGGAGCGGAAUUUAGCUUUGGUCGAGAAGGGACAUGAGGAUCACCCAUGUUCCUC | 30 | 142 |  | 
CAAGACAUUCGAAACUGCCGGCCGCAGGAUAUGGGUCGUUUAUACAUGAGGAUCACCCAUGUCGCCUAGAAGGGCGGCUGGGUC |  |  | 174 | 17.6
GUAGCUAUCGGAGGAUAUUCAUACCGGAAAAGGACAUGAGGAUCACCCAUGUGGUGAAAGCCUUGGGAGAAGGCCGAUAGCUAC |  |  | 484 | 191
UUUAAUUAGUAAGGAUAUACUAGUGAUUAGCUUGUAGAAGGUACAGUCUUAUGUAUAACAAAUUAACAUGAGGAUCACCCAUGU |  |  | 10.6 | 7.99
GCGUAAUAGGUGUAGCUAGUCGUACAAGAAGGGUGGAGAACAUGAGGAUCACCCAUGUGGUCUAUACAGGAUAUUGUUAUACGC |  |  | 176 | 30.5
GUCGGAAACGACAAAAGUAGCAUAGGAGAAGGCAUGUCAUAAGACAUGAGGAUCACCCAUGUUCGUGAGGAUAUCCUAUGCUAC |  |  | 37.3 | 13.2
GGGCCCGGAGGAUAUACAUGAGGAUCACCCAUGUACCCGGGUUUUAUUGGGCCCGGGUGUAGAAGGCCGGGCCC | 13.1 | 14.8 |  | 
UUAAUUAUACAAGGAUAUCUAUUGUUGUUUCGACAUACAUGAGGAUCACCCAUGUUAGUAUGUUUAGAGAAGGUGUAUUUUCAG |  |  | 29 | 25.7
ACUUCACAUGAGGAUCACCCAUGUCAGGCCGGACUAGGAUAUUAUCAUGCAGCGUGACAGUGAGAAGGAGUUGGAU |  |  | 162 | 188
UCGCUGCGAGGAUAUACGUUUGCGCGCUUUCGUUUGCGCGUACAUGAGGAUCACCCAUGUAGAAGGCGCGCCGC | 15.9 | 15.9 |  | 
AACCAACAUGAGGAUCACCCAUGUCAACCCAAGCGAGGAUAUCGGAGAAUAACAAUGGGACGAGAAGGCGCGACCU |  |  | 72.9 | 47.8
CCGGCCGCCGUGAGGAUAUGCCCGCGCGCCCGCGGGCAGAAGGCACAUGAGGAUCACCCAUGUCCCGCGGCACC | 13.8 | 15.7 |  | 
